Screening results as filed in PubChem BioAssay.
Shown are actives, neighbours in structure and some others; about 0.58% of the full set was active somewhere.
TRPML3 ag – agonists of human TRPML3 channel; AID 1448; activation, % at 3 µM; Q8TDD5; hit rate 0.29% among 220,000; HEK293 TRPML3-YFP, Fluo-8 calcium fluorescence; 100% = the carbachol control signal;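 active means activation above its plate's cutoff, the mean activation of the plate's test wells plus 3 SD, cut at about 12% in these data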;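 further: 0% = DMSO only wells and 100% = carbachol wells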
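Test system: HEK293 cells stably carrying human TRPML3-YFP; Doses: single dose, 3 µM final nominal compound, 0.3% DMSO final; Schedule: dye loading 1 h 37 °C then 30 min ambient, 125 s read; Technique: Fluo-8 calcium fluorescence; Benchmarks: high control carbachol 87 µM, low control DMSO.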
V1aR counter – V1a receptor agonism, counter-screen for OXTR agonists; P37288; CHO-V1R cells, Fluo-8 calcium fluorescence, agonist mode; 0% DMSO, 100% 3 nM vasopressin; activation, % at 3 µM; hit rate 0.25% among 320,000; AID 2797;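 active means activation above the mean activation of all tested compounds plus 3 SD, per screening run, cut at about 20% in these data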;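 further: signal is peak over basal fluorescence ratio across a 100 second FLIPR read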
OXTR potentiate – potentiates the human oxytocin receptor response. P30559. CHO-OTR cells, Fluo-8 calcium fluorescence, potentiator mode; 0% = oxytocin EC15, 100% = EC100. activation, % at 3 µM. hit rate 0.061% among 320,000. AID 2445;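 active means activation above that plate's cutoff, the mean activation of tested compounds plus 3 SD, cut at about 6.6% in these data, passing the limit was not always enough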;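 further: 100% uses oxytocin at 75 nM as the full agonist control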
Target sequence (P30559 whole entry, looked up): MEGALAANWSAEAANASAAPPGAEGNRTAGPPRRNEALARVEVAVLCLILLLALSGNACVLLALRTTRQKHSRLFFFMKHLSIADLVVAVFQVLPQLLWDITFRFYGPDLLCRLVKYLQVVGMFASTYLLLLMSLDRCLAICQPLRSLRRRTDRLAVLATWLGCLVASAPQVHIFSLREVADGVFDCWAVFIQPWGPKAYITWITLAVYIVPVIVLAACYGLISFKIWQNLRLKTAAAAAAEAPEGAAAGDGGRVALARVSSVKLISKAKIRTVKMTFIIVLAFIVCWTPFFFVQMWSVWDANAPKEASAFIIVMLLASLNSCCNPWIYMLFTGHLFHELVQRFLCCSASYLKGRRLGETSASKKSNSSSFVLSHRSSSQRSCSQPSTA
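Assay system: CHO cell line stably expressing human OTR. Reagent: EC15 oxytocin agonist. Dosing: single dose, 3.0 µM nominal final compound concentration. Timing: compound 6 min at room temperature before oxytocin, 100 s read. Signal: kinetic Fluo-8 calcium fluorescence. Controls: oxytocin EC15 low and EC100 high.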
TRPN1 ag – activates the zebrafish TRPN1 channel. hit rate 0.18% among 220,000. AID 1424. activation, % at 3 µM. HEK293 zebrafish TRPN1-YFP, Fluo-8 calcium fluorescence; 100% = response to 87 µM carbachol;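 active means activation above its plate's cutoff, the mean activation of test wells on that plate plus 3 SD, cut at about 19% in these data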;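 further: 0% = DMSO alone and 100% = 87 µM carbachol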
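Control set: carbachol 87 µM as high control, DMSO as low control; system: HEK293 stable line with zebrafish TRPN1-YFP; read-out: % activation versus carbachol response; detection: intracellular calcium fluorescence with Fluo-8; doses: single test compound dose, 3 µM nominal, 0.3% DMSO; schedule: dye 1 h 37 °C plus 30 min RT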
OXTR agonist – activates the human oxytocin receptor; CHO-OTR cells, Fluo-8 calcium fluorescence; normalized: DMSO 0%, oxytocin 100%; activation, % at 3 µM; hit rate 0.32% among 320,000; AID 2435;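 active means activation above the mean of all tested compounds plus 3 SD, cutoff set per screening run, cut at about 20% in these data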;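 further: peak over basal fluorescence ratio from a 100 s FLIPR kinetic read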
OXTR pot cf – confirmation of human oxytocin receptor potentiators; shares compounds with OXTR potentiate; CHO-OTR cells, Fluo-8 calcium fluorescence, potentiation; scaled from low-dose to maximal oxytocin; activation, % at 3 µM; 180 tested, under 10 active; AID 434985;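 active means mean percent activation over triplicates above a cutoff set from solvent-only control plates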;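 further: compounds tested in the presence of an EC15 dose of oxytocin; 0% = EC15 oxytocin with DMSO and 100% = EC100 oxytocin with DMSO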
Active calls of the source: *.

Screening Nn1c(SCC(=O)NCC2CCCO2)nnc1-c1ccc(OC(F)F)cc1 (stereo unspecified) returned V1aR counter 0, OXTR potentiate -1 and OXTR agonist 0.
O=C(O)c1ccc(N2C(=O)c3cccnc3C2=O)cc1 was read as TRPML3 ag 0, V1aR counter 0, OXTR potentiate -2, TRPN1 ag 2 and OXTR agonist 0.
Screening C#CCOCCOCCOCCNc1nc(N2CCOCC2)nc(N2CCN(C(=O)CCCCCCCCCCNC(=O)[C@@H]([C@H](C)CC)n3cc(CCCCCN)nn3)CC2)n1 returned V1aR counter 0, OXTR potentiate 1 and OXTR agonist 0.
Screening CC(=O)NNC(=S)NC(=O)c1cccc([N+](=O)[O-])c1 returned TRPML3 ag 1, V1aR counter 1, OXTR potentiate -5, TRPN1 ag 0 and OXTR agonist 5.
For COC(=O)c1c(C)noc1-c1snnc1C the results were TRPML3 ag 2, V1aR counter 0, OXTR potentiate 11*, TRPN1 ag 1, OXTR agonist 1 and OXTR pot cf -7.
For CN(C)c1ccc(CNC(=O)C2CCN(S(=O)(=O)c3ccc4c(c3)CCC(=O)N4)CC2)cc1 the results were TRPML3 ag 0, V1aR counter 0, OXTR potentiate 11*, TRPN1 ag 0, OXTR agonist 0 and OXTR pot cf -4.
Screening CCOc1ccc(-n2cnc3scc(-c4ccc(OC)c(OC)c4)c3c2=O)cc1 returned TRPML3 ag 0, V1aR counter -1, OXTR potentiate 11*, TRPN1 ag 0, OXTR agonist -2 and OXTR pot cf -3.
For CN(CC(=O)Nc1cccc(F)c1)C(=O)c1ccccc1CCc1ccccc1 the results were V1aR counter 0, OXTR potentiate -12 and OXTR agonist -1.
For CC(=O)Nc1ccc(S(=O)(=O)N(C)CC(=O)N/N=C/c2cccc(O)c2)cc1 the results were TRPML3 ag 1, V1aR counter -1, OXTR potentiate 15*, TRPN1 ag 3, OXTR agonist 1 and OXTR pot cf -3.
Screening COC(=O)CSc1ccsc1C(=O)O returned TRPML3 ag 0, V1aR counter 1, OXTR potentiate -1, TRPN1 ag 1 and OXTR agonist 1.
Screening CN(c1ccccc1C(=O)Nc1ccc(S(=O)(=O)N2CCCCC2)cc1)S(C)(=O)=O returned TRPML3 ag 0, V1aR counter 0, OXTR potentiate 11*, TRPN1 ag 2, OXTR agonist 1 and OXTR pot cf -8.
Cc1onc(-c2ccccc2)c1C(=O)NCc1ccco1 was read as TRPML3 ag 0, V1aR counter 1, OXTR potentiate -7, TRPN1 ag 0 and OXTR agonist 0.
For Cc1ccccc1N(CC(=O)NC1CCCC1)C(=O)c1oc(C(C)(C)C)cc1C the results were TRPML3 ag 0, V1aR counter 1, OXTR potentiate -8, TRPN1 ag 1 and OXTR agonist -1.
`COc1ccc(NC(=O)CN2C(=O)NC(c3ccccc3)(c3ccccc3)C2=O)cc1OC` gave V1aR counter 6, OXTR potentiate -10 and OXTR agonist 3.
Screening CCOc1ccccc1Nc1nc(N)nc(CSc2nncn2C)n1 returned TRPML3 ag 0, V1aR counter 1, OXTR potentiate 11*, TRPN1 ag 0, OXTR agonist 0 and OXTR pot cf -6.
`O=C(NNC(=O)c1ccc(-c2ccccc2)cc1)c1ccccc1` gave TRPML3 ag 1, V1aR counter 1, OXTR potentiate 12*, TRPN1 ag 2, OXTR agonist 2 and OXTR pot cf -9.
`COCCCN1CC(=O)N2C(c3ccccc3)c3[nH]c4ccccc4c3C[C@H]2C1=O` (stereo partly specified) gave V1aR counter 1, OXTR potentiate 8.7*, OXTR agonist 0 and OXTR pot cf -5.
For COC1CCCCC1Nc1cccc(SC)c1 (stereo unspecified) the results were TRPML3 ag 0, V1aR counter -1, OXTR potentiate 12*, TRPN1 ag -1, OXTR agonist -1 and OXTR pot cf -3.
CCOC(=O)c1ccc(N2C(=O)C3CCCN3C2=S)cc1 (stereo unspecified) was read as V1aR counter 7, OXTR potentiate 1 and OXTR agonist 8.
COc1cc(/C=N/NC(=S)NCCN2CCOCC2)ccc1O was read as TRPML3 ag 0, V1aR counter 0, OXTR potentiate 12*, TRPN1 ag -1, OXTR agonist 0 and OXTR pot cf -11.
Screening COc1ccc(-n2nc(C(=O)NCC(=O)NCCN(C)C)c3ccccc3c2=O)c(OC)c1 returned V1aR counter 1, OXTR potentiate 4 and OXTR agonist 1.
`O=C(NCCCN1CCOCC1)C1CC(=O)N(CCc2ccccc2)C1` (stereo unspecified) gave TRPML3 ag 1, V1aR counter 1, OXTR potentiate 12*, TRPN1 ag -2, OXTR agonist 1 and OXTR pot cf -10.
Screening CC(=O)c1ccc(NC(=O)CSc2nnc(C3CC3)n2C2CC2)cc1 returned V1aR counter 1, OXTR potentiate 3 and OXTR agonist 1.
`CCOC(=O)c1c(CSC(=N)N)n(C)c2cc(Br)c(OC(C)=O)cc12` gave TRPML3 ag 1, V1aR counter 0, OXTR potentiate -9, TRPN1 ag 1 and OXTR agonist -1.
Screening O=C(CSc1ccc2nnc(CCNC(=O)c3ccccc3)n2n1)NCc1ccc(F)cc1 returned V1aR counter 1, OXTR potentiate -2 and OXTR agonist 0.
O=C(c1ccccc1)N1CCN(S(=O)(=O)N2CCOCC2)CC1 was read as TRPML3 ag 1, V1aR counter 1, OXTR potentiate 14*, TRPN1 ag 1, OXTR agonist 2 and OXTR pot cf -2.
For Cc1[nH]c(=O)[nH]c(=O)c1S(=O)(=O)NCC12CC3CC(CC(C3)C1)C2 the results were TRPML3 ag 1, V1aR counter 1, OXTR potentiate 11*, TRPN1 ag -1, OXTR agonist 2 and OXTR pot cf -5.
`CC(C)CC1NC(=O)c2cc(Cl)ccc2-n2c1nc1cc(F)ccc1c2=O` (stereo unspecified) gave V1aR counter -1, OXTR potentiate 15*, OXTR agonist -3 and OXTR pot cf 3.
For O=C(Nc1ccc(NC(=O)c2ccc(Cl)c(S(=O)(=O)N3CCOCC3)c2)cc1)c1ccccc1 the results were V1aR counter 1, OXTR potentiate -5 and OXTR agonist 1.
